Rows were chosen to be rich in hits. Some 2% of all compounds tested hit in one or more screens of this group.
S100A4 MyoIIA = inhibitors of human S100A4 binding to myosin IIA peptide; inhibition, % at 10.7 µM; hit rate 0.14% among 360,000; P26447; S100A4/TAMRA-MyoIIA peptide fluorescence polarization; AID 652163;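 active means mean inhibition of at least 70% across replicates, with every replicate also reaching that level; inconclusive means mean inhibition reaches 70% but some replicates fall short; inactive means mean inhibition below 70%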
Target sequence (P26447 whole entry, looked up): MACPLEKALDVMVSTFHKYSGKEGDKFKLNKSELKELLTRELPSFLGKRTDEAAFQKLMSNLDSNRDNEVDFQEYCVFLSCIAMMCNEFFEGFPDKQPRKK
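Material: S100A4 monomer (human). Medium: Calcium-containing HEPES buffer, pH 7.2. Probe or stimulus: labelled myosin peptide probe, 5 nM. Compound dosing: one concentration per compound. Timing: polarization read 5 min after assay mix addition, stable 5–60 min. Benchmarks: DMSO as neutral control, TFP as positive control.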
CAL PDZ FP-1 = human CAL PDZ-peptide interaction inhibition | purified CAL PDZ, TMR-peptide fluorescence polarization, 1 h | inhibition, % at 20 µM | hit rate 0.02% among 330,000 | AID 504414;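 active means highest replicate inhibition of at least 40%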;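 further: plate controls were DMSO neutral control wells for no effect and unlabeled competitor peptide control wells for full effect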
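Assay system – tagged CAL PDZ protein CerCALP, purified · Timing – 1 h at RT · Compound – single point, 20 µM · Measured by – fluorescence polarization from S- and P-plane intensities, G-factor corrected · Evaluation – inhibition from polarization loss · Probe or stimulus – TMR reporter peptide T*-PRC34 · Buffer or medium – pH 7.4 phosphate-saline buffer, reducing agent, detergent, IgG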
CDK5 inh = CDK5/p35 (human) kinase inhibition | Recombinant CDK5/p35, ADP-Glo luminescence, 60 min | inhibition, % at 10 µM | hit rate 0.01% among 330,000 | AID 488839;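 active means highest replicate inhibition of at least 50% and at least 75% of replicates reaching 50%; inconclusive means only one of the two criteria met; inactive means both criteria failed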;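 further: plate controls were DMSO neutral control for no effect and GW8510 at 10 µM for full effect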
Target sequence (Q00535 whole entry, looked up): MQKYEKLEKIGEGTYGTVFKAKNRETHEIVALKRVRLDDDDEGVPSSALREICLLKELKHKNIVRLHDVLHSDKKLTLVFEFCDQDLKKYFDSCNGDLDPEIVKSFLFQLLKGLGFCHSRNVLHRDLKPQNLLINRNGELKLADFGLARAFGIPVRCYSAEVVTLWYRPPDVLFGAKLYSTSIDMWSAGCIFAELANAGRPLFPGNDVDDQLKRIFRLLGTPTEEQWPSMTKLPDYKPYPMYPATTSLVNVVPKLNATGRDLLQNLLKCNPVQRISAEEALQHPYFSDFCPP
Target sequence (Q15078 whole entry, looked up): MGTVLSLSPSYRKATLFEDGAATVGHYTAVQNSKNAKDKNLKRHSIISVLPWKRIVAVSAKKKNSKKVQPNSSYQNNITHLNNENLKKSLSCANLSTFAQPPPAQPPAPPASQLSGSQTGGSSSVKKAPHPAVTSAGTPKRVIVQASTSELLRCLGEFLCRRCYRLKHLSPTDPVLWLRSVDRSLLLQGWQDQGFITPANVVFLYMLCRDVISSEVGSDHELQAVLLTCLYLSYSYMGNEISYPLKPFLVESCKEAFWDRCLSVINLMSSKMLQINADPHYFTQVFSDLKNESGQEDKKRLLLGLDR
dFosB activator = mouse delta FosB homodimer activation; purified delta FosB, TAMRA-CDK5 oligo fluorescence polarization; percent of positive-control signal above neutral wells; activation, % at 25 µM; hit rate 0.99% among 340,000; AID 493131;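 active means mean activation above about 17%, with every replicate also reaching it, limit read from the data, passing the limit was not always enough; inconclusive means only one of the two conditions met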
CAL PDZ FP-2 = blocks peptide binding to the human CAL PDZ domain; purified CAL PDZ, TMR-peptide fluorescence polarization, 1 h; inhibition, % at 24.9 µM; hit rate 0.92% among 300,000;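 active means mean inhibition of at least 30% with at least half of replicates also reaching 30%; inconclusive means no clear call, values can overlap the other calls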;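 further: 0% = DMSO neutral control and 100% = excess unlabeled competitor peptide PRC23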
Statin myotox sup = suppressors of simvastatin-induced myotoxicity in C2C12 myotubes; ATP luminescence, 48 h; scaled: DMSO 0, geranylgeraniol control 100; rescue of ATP level, % at 7.49 µM; hit rate 0.78% among 330,000; AID 602340;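 active means mean ATP rescue above about 67%, or every replicate alone reaching that limit, limit read from the data, passing the limit was not always enough; inconclusive means no clear call, values can overlap the other calls; inactive means mean under the limit and some replicate under it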;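 further: myotubes were challenged with 10 µM simvastatin during compound exposure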
* = called active by the depositor; ? = inconclusive; nt = no result shown.

SMILES | S100A4 MyoIIA | CAL PDZ FP-1 | CDK5 inh | dFosB activator | CAL PDZ FP-2 | Statin myotox sup
COC(=O)COc1ccc(/C=N/NC(=O)CN(c2ccccc2OC)S(=O)(=O)c2ccccc2)cc1 | 0.5 | -0.9 | 1.3 | -10.2 | -2.9 | 0.7
NC(=O)CN1CCN(c2ccccc2F)CC1 | nt | -1.5 | -0.9 | -4.6 | 6.5 | -4.2
CCOC(=O)c1c[nH]c2ccc3ccccc3c2c1=O | 2.2 | -2.6 | 0.0 | -12.2 | 53.6* | 4.7
CCCCCCOC(=O)CCc1c(C)nc(N)[nH]c1=O | nt | -1.0 | 1.7 | 1.2 | -0.8 | 98.4*
C[C@H](C(=O)O)c1cccc(C(=O)c2ccccc2)c1 | 9.8 | 0.2 | 0.8 | 0.5 | 3.0 | -2.0
Cc1cnc(CNC(=O)c2csc([C@@H]3O[C@H](CO)[C@H](O)[C@H](O)[C@H]3O)n2)cn1 | -0.9 | nt | nt | nt | nt | 14.1
O=C(CN1C(=O)CCC1=O)NCC12CC3CC(CC(C3)C1)C2 | nt | 0.0 | -1.0 | -2.0 | nt | 95.9*
CN1c2ccc(-c3ccccc3F)cc2[C@H]2[C@H](CCN2S(=O)(=O)c2ccccc2)[C@H]1CO | -5.5 | nt | nt | nt | nt | 5.7
Cc1cc(F)ccc1NC(=O)CCCN(C)S(=O)(=O)c1ccc(F)cc1 | -13.9 | -3.5 | 1.4 | -11.0 | 0.7 | nt
CC(C)OP(=O)(OC(C)C)C(Nc1ccccn1)c1ccc(F)cc1 (stereo unspecified) | nt | -3.2 | 0.7 | 1.1 | -4.3 | nt
Cc1ccc(NC(=O)C(c2ccc(Cl)cc2)N2CCOCC2)cc1 (stereo unspecified) | 1.5 | -1.5 | 0.7 | -12.6 | 43.2* | nt
COc1ccccc1Oc1coc2cc(OC(=O)N3CCOCC3)ccc2c1=O | nt | 101.9* | -0.7 | -6.3 | -2.3 | -1.4
CC(=O)N1CCC(=NNC(=O)c2cc3ccccc3cc2O)CC1 | -10.3 | -1.2 | -0.8 | -8.9 | 55.3* | 24.6
CC[n+]1c(/C=C/c2c[nH]c3ccccc23)ccc2cc(C)ccc21 | 128.8* | 8.9 | 2.7 | 12.2 | -14.2 | nt
CC(=O)Nc1cccc(NC(=O)CSc2nnc3ccccn23)c1 | -8.1 | 0.3 | -0.3 | 1.0 | 4.6 | 8.2
Nc1nc2c(ncn2[C@@H]2O[C@H](C(=O)NC3CCCCC3)[C@@H](O)[C@H]2O)c(=O)[nH]1 | -14.3 | nt | nt | nt | nt | nt
COc1ccc(N2CCN(C(=O)COc3ccc4c(C)cc(=O)oc4c3C)CC2)cc1 | -11.6 | -1.6 | -1.0 | -0.7 | -2.1 | 107.5*
CCS(=O)(=O)c1nc(S(=O)(=O)c2ccc(C)cc2)c(NCCCN2CCCC2=O)s1 | 84.0* | -2.9 | 0.6 | -0.4 | 0.2 | -0.4
O=C1NN=C(c2ccc(Cl)cc2)CC1c1cccc(Cl)c1 (stereo unspecified) | nt | -2.6 | -0.9 | -12.6 | -2.5 | 136.9*
COc1ccc(C(=O)N(C)C2(C)CCS(=O)(=O)C2)cc1OC (stereo unspecified) | 183.5* | -3.0 | 0.5 | 0.4 | -0.4 | 8.1
C/C=C/c1ccc(OCCCNC(C)CC)c(OC)c1 (stereo unspecified) | nt | -0.1 | 1.5 | 6.9 | -2.2 | 98.6*
C[C@@H]1CN([C@H](C)CO)C(=O)c2cc(NC(=O)c3ccncc3)ccc2O[C@@H](C)CCCCO[C@@H]1CN(C)Cc1ccccc1 | -8.1 | nt | nt | nt | nt | nt
CNC(=O)/C(C#N)=C/c1cn(CC(=O)NCc2ccco2)c2ccccc12 | -8.5 | 16.7 | -0.9 | -3.3 | 10.9 | 5.9
CC(C)CCN1C(=O)c2ccc(C(=O)Nc3cc(C(=O)O)cc(C(=O)O)c3)cc2C1=O | -7.8 | 0.2 | 0.1 | -8.8 | 32.9* | -2.0
CCOC(=O)c1ccc(NC(=O)CN2C(=O)NC3(CCC(C)CC3)C2=O)cc1 (stereo unspecified) | 0.0 | -0.7 | 0.2 | ? | nt | 19.1
SMILES | S100A4 MyoIIA | CAL PDZ FP-1 | CDK5 inh | dFosB activator | CAL PDZ FP-2 | Statin myotox sup
C[C@H]1CN([C@@H](C)CO)C(=O)c2cc(NS(=O)(=O)c3ccc(F)cc3)ccc2O[C@@H]1CN(C)S(=O)(=O)c1cccs1 | -0.1 | nt | nt | nt | nt | 81.1*
Cc1ccc(-c2nc(C)sc2CC(=O)OCC(=O)Nc2ccc(F)c(Cl)c2)cc1 | -0.9 | -2.3 | -1.2 | -7.8 | 54.3* | 3.4
CCC(C)(C)NC(=O)C(c1ccc(C)cc1)N(CC1CCCO1)C(=O)CCC(=O)Nc1ccccn1 (stereo unspecified) | -4.9 | -1.5 | -0.3 | -5.4 | nt | -5.6
Cc1ccc(S(=O)(=O)CCC(=O)Nc2cccc([N+](=O)[O-])c2)cc1 | -10.5 | -2.5 | -1.3 | 7.1 | -1.2 | nt
CC(=O)N1CCN(S(=O)(=O)c2cccc(C(=O)OCN3C(=O)c4ccccc4C3=O)c2)CC1 | -1.5 | -3.0 | 1.6 | -4.5 | 1.6 | -23.7
CCSc1nc2sc3c(c2c(=O)n1-c1ccc(OC)cc1)CCN(C)C3 | 1.4 | 16.9 | 1.2 | -12.8 | -4.5 | 100.7*
COc1ccccc1OC(C)C(=O)N1CCc2ccccc21 (stereo unspecified) | 0.1 | -1.7 | -2.1 | -4.7 | -0.2 | nt
COc1c(Cl)cc(Br)c(OC)c1C(=O)NC(=O)Nc1nc(C)cc(C)n1 | -0.4 | -0.5 | -0.4 | 2.8 | 82.8* | nt
CCC(C)c1ccc(N(CC(=O)NC(C)(C)C)C(=O)CNC(=O)c2cccs2)cc1 (stereo unspecified) | -7.9 | -1.0 | 0.6 | -18.0 | 31.7* | 42.2
O=c1cc(CN2CCN(C/C=C/c3ccccc3)CC2)c2cc(O)c(-c3ccccc3)cc2o1 | nt | -2.5 | -0.1 | 65.5* | 1.2 | nt
CCOc1ccccc1C(=O)NCC(=O)OCC(=O)N1C(C)CCCC1C (stereo unspecified) | nt | -0.4 | 0.4 | -3.9 | -1.3 | -9.8
COc1cccc(NS(=O)(=O)c2ccc3[nH]cc(C(=O)NC4CC4)c(=O)c3c2)c1 | nt | -2.2 | 0.6 | -26.9 | -2.3 | 16.5
Cc1noc(C)c1COc1cccc(C(=O)Nc2ccccc2)c1 | -6.9 | -0.4 | 0.4 | -2.0 | -3.2 | 0.6
Cc1[nH]n(-c2ccccc2)c(=O)c1C=Nc1ccc(S(=O)(=O)N=C(N)N)cc1 | -9.9 | 0.8 | 0.4 | 26.4* | -4.2 | 1.8
CC(C)Sc1nc2c(c(=O)[nH]c(=O)n2C)n1C | nt | -0.4 | -0.2 | -5.5 | -0.6 | 18.5
O=C1CCCN1c1ccc([N+](=O)[O-])cc1 | 5.9 | nt | nt | nt | nt | -4.3
CSc1ccc(C(C(C(=O)c2cccs2)N2CCOCC2)N2CCOCC2)cc1 (stereo unspecified) | nt | -2.2 | -0.3 | -5.5 | -4.8 | 77.4*
CC(C)CN1CCN(Cc2cc3ccccc3[nH]2)CC1CCO (stereo unspecified) | -3.0 | -18.4 | 1.0 | -7.4 | -2.2 | -5.2
CNc1nc(-c2ccc3c(c2)CCN3C(=O)c2cccc(F)c2)cs1 | 9.2 | -2.2 | 1.9 | -5.6 | -4.8 | nt
COc1ccc(C2=Nc3cccc4cccc(c34)N2)cc1 | nt | 0.6 | 0.7 | 54.6* | -4.6 | -7.3
Cc1c(C)c2ccc(OC(C)C(=O)NCCCn3ccnc3)c(C)c2oc1=O (stereo unspecified) | 5.6 | -0.5 | 0.7 | -5.4 | 71.1* | 14.0
COCCNC(=O)CN(c1ccc(F)cc1)S(=O)(=O)c1ccc2c(c1)OCCO2 | -2.9 | -2.7 | 0.5 | 0.8 | -1.0 | 6.2
COc1ccc(/C=N/NC(=O)c2ccccc2OCc2ccccc2)c(OC)c1 | 2.9 | -2.1 | -6.3 | -0.5 | 29.1 | -5.0
CC(C)N(C(=O)COC(=O)c1cccc(N(C)C)c1)c1ccccc1 | -4.4 | -0.4 | 0.3 | -4.4 | 49.1* | 8.5

Bioassay records as filed in PubChem.
